Compound activity as filed in PubChem.
In the library only some 3.3% were active in any assay of this set; here they are far more common.
PRMT1 inh: blocks human protein arginine methyltransferase 1; Q99873; recombinant PRMT1, activity-based probe fluorescence polarization; inhibition, % at 2.79 µM; actives 1.3% (n = 370,000);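 active means inhibition above about 21% made by adding two undisclosed values, limit read from the data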
LEDGF integ inh: blocks HIV-1 LEDGF/p75-dependent DNA integration | TR-FRET IN-LEDGF/p75 DNA integration, Eu/Cy5 | inhibition, % at 3.7 µM | actives 0.64% (n = 370,000) | AID 743269;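 active means inhibition above the screen-wide mean plus 3 SD, cut at about 13% in these data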;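 further: signal is the Cy5 over europium emission ratio at 671 and 618 nm; 0% = plate median of compound wells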
TDP2 absorb: blocks human TDP2 phosphodiesterase activity | inhibition, % at 12.8 µM | recombinant TDP2, T5PNP hydrolysis, p-nitrophenol absorbance 415 nm | O95551 | actives 0.34% (n = 370,000);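 active means inhibition above the mean of all tested compounds plus 3 SD, set per campaign, cut at about 25% in these data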;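 further: 0% = DMSO with enzyme and 100% = buffer with substrate but no TDP2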
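System – recombinant human TDP2 · Amount – 120 nM TDP2 per well · Buffer or medium – Mg2+-containing Tris-HCl buffer, pH 7.5 · Reagent – T5PNP substrate, 5 mM · Dosing – 12.8 µM single point, 1% DMSO · Incubation – 2 h at 37 °C · Measured by – epi absorbance · Read-out basis – percent inhibition · Benchmarks – high control without enzyme, low control DMSO plus TDP2 · Repeats – singlicate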
SIAE primary: blocks human sialic acid acetylesterase | Q9HAT2 | SIAE FP-Rh probe binding, fluorescence polarization | inhibition, % at 9.66 µM | actives 0.69% (n = 370,000) | AID 1053197;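 active means inhibition above a cutoff: mean of compounds within the control limits plus 3 SD of those, cut at about 17% in these data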;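 further: 0% = plate median of compound wells and 100% = probe without SIAE protein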
MBD2 inh: MBD2-methylated oligo binding inhibition | Q9UBB5 | TR-FRET, MBD2 binding to methylated oligonucleotide | inhibition, % at 4.4 µM | actives 0.31% (n = 370,000); in the data active means inhibition above about 13%
UHRF1 MBD2 ctr: human UHRF1 methylated DNA binding inhibitors. inhibition, % at 4.4 µM. UHRF1 binding to methylated oligo, TR-FRET. actives 0.75% (n = 370,000). Q96T88; in the data active means inhibition above about 21%;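 further: UHRF1 SRA domain binding a hemimethylated CpG hairpin DNA probe; 0% = median of test compound wells and 100% = reference inhibitor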
Target sequence (Q96T88 whole entry, looked up, the tested form may be a part): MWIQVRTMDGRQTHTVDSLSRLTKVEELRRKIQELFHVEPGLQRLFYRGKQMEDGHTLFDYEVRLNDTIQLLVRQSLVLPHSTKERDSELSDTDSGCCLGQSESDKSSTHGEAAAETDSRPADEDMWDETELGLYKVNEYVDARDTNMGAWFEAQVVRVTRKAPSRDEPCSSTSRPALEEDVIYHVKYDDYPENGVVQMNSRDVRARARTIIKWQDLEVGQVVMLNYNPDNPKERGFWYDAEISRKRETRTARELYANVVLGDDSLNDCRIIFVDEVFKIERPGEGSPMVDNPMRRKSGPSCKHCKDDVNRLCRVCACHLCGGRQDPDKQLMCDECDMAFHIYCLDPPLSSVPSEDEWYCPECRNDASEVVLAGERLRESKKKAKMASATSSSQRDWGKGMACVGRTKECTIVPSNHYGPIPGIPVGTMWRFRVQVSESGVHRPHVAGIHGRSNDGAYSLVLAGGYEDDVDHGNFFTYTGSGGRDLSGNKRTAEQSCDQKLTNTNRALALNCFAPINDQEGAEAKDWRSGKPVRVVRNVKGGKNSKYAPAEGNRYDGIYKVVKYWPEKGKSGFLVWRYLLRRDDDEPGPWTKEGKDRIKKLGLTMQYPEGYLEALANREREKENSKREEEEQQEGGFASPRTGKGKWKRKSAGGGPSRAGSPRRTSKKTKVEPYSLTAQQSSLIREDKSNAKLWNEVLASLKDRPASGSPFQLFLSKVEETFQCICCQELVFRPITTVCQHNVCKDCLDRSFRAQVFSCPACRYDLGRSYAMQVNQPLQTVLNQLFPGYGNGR
PRMT1 confirm: confirmation of human PRMT1 inhibitors. shares compounds with PRMT1 inh. recombinant His-PRMT1, activity-based probe fluorescence polarization. inhibition, % at 2.79 µM. actives 42% (n = 3,300). AID 687036;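 active means mean inhibition across replicates above the hit cutoff derived for the earlier primary screen, cut at about 22% in these data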
* = called active by the depositor; / = not tested or not shown.

SMILES | PRMT1 inh | LEDGF integ inh | TDP2 absorb | SIAE primary | MBD2 inh | UHRF1 MBD2 ctr | PRMT1 confirm
Clc1cccc(Cc2c(-c3ccco3)nc3ccc(Cl)cn23)c1 | 47* | 2 | -8 | 6 | 2 | 8 | 17
Cc1cc2oc(=O)cc(CN3CCOCC3)c2cc1O | 5 | -5 | -5 | 1 | -2 | 1 | /
NC(=O)C1CCN(C2CC(=O)NC2=O)CC1 (stereo not drawn) | 64* | 3 | 0 | -8 | 8 | 5 | -2
CCOC(=O)c1c(/N=C/c2cc([N+](=O)[O-])ccc2O)sc(C)c1C | 29* | 5 | 5 | -12 | -9 | -8 | -2
Cc1ccc(S(=O)(=O)n2nc(-c3ccco3)nc2SCc2ccccc2)cc1 | 25* | 2 | 2 | 4 | 6 | 3 | 12
Cc1cccc(C)c1NC(=O)C1(NC(=O)C2CCC(=O)N2)CCCCC1 (stereo not drawn) | 2 | -3 | 6 | -1 | 2 | 9 | /
COC(=O)c1sccc1NC(=O)c1ccc(C)cc1 | 0 | 5 | -23 | -8 | -4 | 1 | /
COc1ccc(S[C@]2(C(=O)N(C)C)CC(=O)N(c3ccsc3)[C@@H]2c2ccc(OC)cc2)cc1 | -1 | -2 | -5 | -1 | -4 | 0 | /
CCNC(=S)Nc1cc(-c2ccc(Cl)cc2)[nH]n1 | 44* | 3 | 8 | -3 | -3 | -2 | 29*
COC(=O)C1CN(Cc2cn(Cc3ccc(Cl)cc3)nn2)CCS(=O)(=O)N1Cc1ccc(Cl)cc1 (stereo not drawn) | -2 | -1 | -5 | 0 | 11 | 15 | /
O=C(N[C@@H]1CCCc2c1cnn2-c1ccc(F)cc1F)c1ccccn1 | -4 | -4 | 7 | 4 | -2 | -2 | /
CCOC(=O)c1c(C)c(C(=O)NCCc2ccccc2)c(C)n1C | 0 | -2 | 9 | 3 | -6 | -1 | /
O=C(OCC#CCSc1nnc(-c2cccc3ccccc23)o1)c1ccc(F)c(F)c1 | 0 | 1 | 2 | 4 | -2 | -3 | /
CCOC(=O)C1=C(CSc2nc(-c3ccccc3)ccc2C#N)OC(N)=C(C#N)C1c1cccnc1 (stereo not drawn) | 41* | 0 | -5 | -13 | 4 | -1 | 26*
Cc1ccc(SCC(=O)N=C2NC(=O)CS2)cc1 | 52* | 2 | -5 | -2 | -5 | 2 | 3
COc1ccccc1/C=N/NC(=O)CSc1cc(C)nc2ccccc12 | 33* | -2 | -3 | -9 | 1 | 3 | 1
CCOC(=O)C1CCCN(C(=O)C2c3ccccc3Oc3ccccc32)C1 (stereo not drawn) | 11 | -4 | -5 | 4 | -2 | 2 | /
O=C(/C=C/c1ccc(Br)cc1)c1ccco1 | 5 | 1 | 14 | 3 | -7 | -3 | /
Cc1noc(NS(=O)(=O)c2ccc(NC(=O)CSc3nc4ccccc4s3)cc2)c1C | 40* | -2 | 17 | -1 | -5 | -2 | 37*
COc1ccc(C2C(C(=O)c3cccs3)=C(O)C(=O)N2c2nncs2)cc1 (stereo not drawn) | 75* | 2 | -6 | 4 | -4 | -14 | 99*
COCC(C)N=C1NN=C(c2ccc(NC(C)=O)cc2)CS1 (stereo not drawn) | 11 | 0 | 10 | -3 | -1 | -5 | /
Cc1ccc(Cn2c(=S)[nH]c3ccc(N4CCOCC4)cc3c2=O)o1 | 69* | 3 | -10 | 6 | -4 | -5 | 61*
COC(=O)[C@@H](N)CS | 49* | 2 | -5 | 3 | 0 | 2 | 75*
COc1ccc(N2CCN(CCNS(=O)(=O)c3ccc(Br)s3)CC2)cc1 | -2 | -4 | 8 | -1 | 4 | 1 | /
Cc1ccc(C(=O)/C=C/c2ccc(-c3ccc(C)cc3)o2)cc1 | 50* | 2 | -15 | -2 | 1 | 1 | 6
SMILES | PRMT1 inh | LEDGF integ inh | TDP2 absorb | SIAE primary | MBD2 inh | UHRF1 MBD2 ctr | PRMT1 confirm
COc1ccc(OC)c(S(=O)(=O)N(CC(=O)NC2CCC(C)CC2)c2cc(C)cc(C)c2)c1 (stereo not drawn) | 1 | -6 | 4 | -4 | -1 | 1 | /
CC(=O)N1CCCN(S(=O)(=O)c2ccc3c(c2)oc(=O)n3C)CC1 | -1 | 0 | 7 | 3 | -3 | 2 | /
Cc1ccc(NC(=O)c2cc(N3C(=O)C=CC3=O)ccc2N2CCOCC2)cc1 | 91* | -9 | -18 | 0 | -5 | -3 | 89*
O=C(CSc1nnc(-c2cc3ccccc3cc2O)n1Cc1ccco1)N1CCc2ccccc2C1 | 32* | 5 | -18 | -10 | -2 | 0 | 5
COc1cc(NC(=O)c2ccccc2)c(C)cc1NC(=O)CSc1nnc(COc2ccccc2)n1Cc1ccco1 | -4 | 1 | -3 | -2 | -4 | 3 | /
Cc1cc(C(=O)Nc2ccc(Cl)c(Cl)c2)n(-c2ccccc2)n1 | -1 | -5 | 2 | -20 | 2 | -1 | /
C[N+](C)(C)CCCCCCC(=O)/C=N/O | 0 | 6 | -7 | 15 | 0 | -3 | /
COCc1cc(=O)n2[nH]c(-c3ccsc3-n3c(C)ccc3C)cc2n1 | 45* | 81* | 5 | -11 | 36* | 72* | 4
O=C(NCc1ccncc1)c1cccc(S(=O)(=O)Nc2ccc(SC(F)F)cc2)c1 | 64* | 2 | 13 | -11 | 3 | -1 | 56*
COC(=O)[C@]12C[C@H](CC(=O)N3CCSCC3)C(=O)N(CCc3ccc(OC)c(OC)c3)C1=C[C@H](C1CCCC1)O[C@@H]2C | 1 | -2 | -3 | 1 | -1 | 0 | /
CCOC(=O)c1ccc(N2C(=O)CC(SCC(=O)Nc3ccc(S(N)(=O)=O)cc3)C2=O)cc1 (stereo not drawn) | 82* | -1 | 0 | -6 | 1 | -7 | 83*
COc1ccc(S[C@]2(C(=O)N3CCN(C(C)=O)CC3)CC(=O)N(C(=O)C3CC3)[C@@H]2c2ccc(OC)cc2)cc1 | 53* | -3 | -3 | 1 | -1 | 2 | 44*
CCOc1cc2c3c(c1)C1(Nc4ccccc4S1)C(=O)N3C(C)(C)CC2C (stereo not drawn) | 78* | -1 | 3 | 2 | -6 | -1 | 8
COc1ccc(N2C(=O)CC(Sc3nc4ccccc4s3)C2=O)cc1 (stereo not drawn) | 35* | 4 | -12 | -8 | 4 | 7 | 4
O=C(Cn1cnc2c(OCc3ccccc3)ncnc21)NCc1ccc2[nH]ccc2c1 | 1 | -2 | -4 | -5 | -2 | -1 | /
Cc1c(-c2ccc(F)cc2)nc(N)c(C#N)c1-c1cccnc1 | 2 | -6 | 13 | -2 | 2 | -1 | /
COc1ccc(N2C(=O)CC(Sc3nnc(-c4ccccc4F)n3C)C2=O)cc1 (stereo not drawn) | 36* | 1 | -4 | -1 | 0 | -1 | 48*
Cc1cc(O)cc2c1C(=O)/C(=C/c1ccco1)O2 | 28* | 13 | -7 | -9 | -3 | 3 | 19
CC(C)CNc1ccc2c(c1)OC[C@@H](CC(C)C)NS2(=O)=O | 5 | 0 | -2 | -4 | 1 | -1 | /
